Measurements as given in PMC7328899 (Nature cancer, 2020).
Values belong to the compound of their own block, whether it stands above or below them.

Tests used:
[1] = tested on: LS1034 cells; test: Tepoxalin drug synergy/antagonism assay, LS1034; format: cell-based, human; details: LS1034, 5 days, tepoxalin doses above ~5 μM
[2] = tested on: Kuramochi ovarian cancer cell line; test: Viability of Kuramochi wild type and ABCB1-overexpressing cells; format: cell-based, human; details: low-expressing, tepoxalin-insensitive cell line (Kuramochi), 8 days
How it was run: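 Kuramochi ovarian cancer cells, wild-type or ABCB1-overexpressing, were grown in RPMI with 10% FBS and seeded at 2000 cells/well. Compound was added the next day and cells were treated for 8 days. Viability was read by CellTiter-Glo luminescence, normalized to vehicle, and reported as the mean of 3 independently treated wells with SD.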

[3] = target: ABCB1 (Homo sapiens, UniProt P08183); test: ABCB1 activity assays; format: cell-based; details: MDR1-MDCK cells; calcein AM and loperamide transport assays
Chain of ABCB1 (P08183 whole entry): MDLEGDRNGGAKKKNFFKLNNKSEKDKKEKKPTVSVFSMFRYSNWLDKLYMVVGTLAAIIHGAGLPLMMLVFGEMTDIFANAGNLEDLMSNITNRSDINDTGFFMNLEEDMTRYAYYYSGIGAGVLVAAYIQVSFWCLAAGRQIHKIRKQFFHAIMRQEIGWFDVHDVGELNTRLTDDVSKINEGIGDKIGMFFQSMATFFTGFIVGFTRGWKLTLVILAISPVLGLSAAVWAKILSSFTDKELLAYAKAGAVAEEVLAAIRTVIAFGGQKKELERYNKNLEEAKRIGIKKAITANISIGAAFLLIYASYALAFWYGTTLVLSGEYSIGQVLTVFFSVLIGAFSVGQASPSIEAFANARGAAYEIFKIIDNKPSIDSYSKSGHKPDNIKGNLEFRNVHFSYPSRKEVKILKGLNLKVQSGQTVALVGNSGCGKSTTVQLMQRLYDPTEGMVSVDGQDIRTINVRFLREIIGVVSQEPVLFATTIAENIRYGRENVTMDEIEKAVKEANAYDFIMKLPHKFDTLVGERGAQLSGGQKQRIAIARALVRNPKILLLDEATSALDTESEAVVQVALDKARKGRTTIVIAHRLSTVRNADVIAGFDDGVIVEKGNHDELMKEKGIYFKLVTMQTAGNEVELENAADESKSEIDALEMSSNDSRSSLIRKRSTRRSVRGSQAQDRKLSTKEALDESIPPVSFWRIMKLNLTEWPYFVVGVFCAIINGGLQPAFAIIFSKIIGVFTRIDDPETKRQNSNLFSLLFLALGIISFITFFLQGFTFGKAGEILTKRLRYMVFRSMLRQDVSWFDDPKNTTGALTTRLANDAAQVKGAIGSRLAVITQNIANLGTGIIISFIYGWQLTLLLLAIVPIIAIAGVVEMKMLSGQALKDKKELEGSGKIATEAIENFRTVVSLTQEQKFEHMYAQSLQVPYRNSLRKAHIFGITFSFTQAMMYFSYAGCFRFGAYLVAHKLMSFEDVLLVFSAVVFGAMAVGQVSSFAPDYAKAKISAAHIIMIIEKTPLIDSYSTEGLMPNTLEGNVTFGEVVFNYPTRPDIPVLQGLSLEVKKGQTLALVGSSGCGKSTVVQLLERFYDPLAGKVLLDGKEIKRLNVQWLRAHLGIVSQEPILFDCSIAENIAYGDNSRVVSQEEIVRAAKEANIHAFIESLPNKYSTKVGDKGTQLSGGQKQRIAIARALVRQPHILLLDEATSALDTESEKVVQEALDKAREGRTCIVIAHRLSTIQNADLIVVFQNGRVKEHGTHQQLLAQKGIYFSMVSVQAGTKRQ
How it was run: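 Calcein AM efflux assay: MDR1-MDCK (MDCKII) cells incubated with test compound and calcein AM; fluorescence read-out expressed as percent ABCB1 inhibition, mean of 3 replicates. Transport assay: loperamide added to the apical side of an MDR1-MDCK monolayer and basolateral transport quantified over 60 minutes, with test compound or verapamil positive control.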

[4] = tested on: LS1034 colorectal cancer cells; test: Cellular viability assay; format: cell-based; details: Homo sapiens, LS-1034
How it was run: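 LS1034 cells were grown in RPMI with 10% heat-inactivated FBS and 1% penicillin-streptomycin, and tested mycoplasma-negative. They were seeded at 2000 cells/well and digitally dispensed with compound the next day. Exposure was 5 days. CellTiter-Glo luminescence was read, replicate wells were averaged and normalized to vehicle, and dose curves were fitted.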

[5] = tested on: SF295 glioma cell line; test: Viability of SF295 cells with and without MTF1 knockout; format: cell-based, human; details: for change of drug sensitivity after MTF1 knockout: SF295 cells, CRISPR/Cas9 MTF1 knockout vs control
How it was run: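 SF295 glioma cells: wild-type, Cas9 with GFP sgRNA, or Cas9 with MTF1 sgRNAs. Knockout was confirmed by NGS indel assay and loss of MTF1 target gene expression by RNA-seq. Cells were seeded at 2000 cells/well and dosed the next day. CellTiter-Glo viability was normalized to vehicle and reported as the mean of 3 independently treated wells with SD.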

[6] = tested on: LS1034 and REC1 cell lines; test: Drug synergy/antagonism assays, LS1034 and REC1; format: cell-based, human
How it was run: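 LS1034 or REC1 cells received a dose-response matrix of test compound with paclitaxel, and viability was read by CellTiter-Glo. Signals were normalized to the median of DMSO wells on each plate. Bliss synergy scores were estimated across all dose combinations with default baseline correction. The value is the score with highest magnitude across combinations (max synergy).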

[7] = tested on: OVISE cells; test: Viability of OVISE cells with and without SLC26A2 knockout; format: cell-based, human; details: CRISPR/Cas9 SLC26A2 knockout
How it was run: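 OVISE cells were grown in RPMI with 10% FBS and used with or without CRISPR/Cas9 SLC26A2 knockout; GFP sgRNA served as the non-targeting control. Indel frequency at the cut sites was checked by NGS. Cells were seeded at 2000 cells/well and dosed the next day. CellTiter-Glo viability was normalized to vehicle and reported as the mean of three independently treated wells with SD.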

[8] = tested on: PDE3A-SLFN12; details: cited from earlier work
[9] = tested on: LS1034 colon cancer cell lines with and without ABCB1 knockout
[10] = tested on: ABCB1-expressing cancer cells; test: Viability of ABCB1-expressing cancer cells; format: cell-based, human; details: compared with tepoxalin

Compound: O[C@@H](COc1cccc2ncccc12)CN1CCN([C@@H]2c3ccccc3[C@@H]3[C@H](c4ccccc42)C3(F)F)CC1 [zosuquidar]
Bliss synergy in combination with tepoxalin [1]: strong antagonism

ABCB1 inhibition [3]: inhibit ABCB1 at high concentrations
IC50 [4]: 3.8 µM
Compound: COc1ccc(-n2nc(CCC(=O)N(C)O)cc2-c2ccc(Cl)cc2)cc1 [tepoxalin]
change of drug sensitivity after ABCB1 overexpression [2]: increased drug sensitivity

Compound: CC(C)C[C@H](NC(=O)[C@H](Cc1ccccc1)NC(=O)c1cnccn1)B(O)O [bortezomib]
change of drug sensitivity after MTF1 knockout [5]: did not alter sensitivity

Compound: COc1cc2c(cc1OC)CN(CCc1ccc(NC(=O)c3cccc4c(=O)c5cccc(OC)c5[nH]c34)cc1)CC2 [elacridar]
maximum synergy score in combination with paclitaxel [6]: strongly synergistic

Compound: bis(ethylmaltolato)oxovanadium(IV) [BEOV]
sensitivity of cells after SLC26A2 knockout [7]: resistant

Compound: COc1cc2c(cc1OC)CN(CCc1ccc(NC(=O)c3cc(OC)c(OC)cc3NC(=O)c3cnc4ccccc4c3)cc1)CC2 [tariquidar]
maximum synergy score in combination with paclitaxel [6]: strongly synergistic

Compound: Cc1occc(=O)c1[O-].Cc1occc(=O)c1[O-].[O]=[V+2] [BMOV, bis(maltolato)oxovanadium(IV)]
sensitivity of cells after SLC26A2 knockout [7]: resistant

Compound: CCN(CC)C(=S)SSC(=S)N(CC)CC [disulfiram]
effect of copper chelator tetrathiomolybdate (TTM) on the increased sensitivity ([5]; SF295 MTF1 knockout cells, co-treatment with 1 μM TTM): completely reversed
change of drug sensitivity after MTF1 knockout [5]: increased sensitivity

Compound: COc1cc2c(cc1OC)-c1c/c(=N\c3c(C)cc(C)cc3C)n(C)c(=O)n1CC2 [trequinsin]
induction of PDE3A-SLFN12 interaction [8]: does not induce PDE3A-SLFN12 interaction

cell permeability [9]: not cell-permeable
Compound: COc1ccc(-n2nc(CCC(=O)O)cc2-c2ccc(Cl)cc2)cc1 [RWJ20142, 3-(5-(4-chlorophenyl)-1-(4-methoxyphenyl)-1H-pyrazol-3-yl)propanoic acid]
inhibition of ABCB1-expressing cancer cells [10]: no inhibition
